# Bridge positions count the residues as written; N and C are the ends. Square brackets hold non-standard residues; d marks the D form. Peptide text beside a SMILES is read from it. dTic = O=C(O)[C@H]1Cc2ccccc2CN1; Pen = CC(C)(S)[C@H](N)C(=O)O
# Assays:
# Mu-type opioid receptor = Mu-type opioid receptor (Rattus norvegicus, UniProt P33535); assay: Binding affinity for rat brain Opioid receptor mu 1
# Method in brief: (§1)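 Whole-brain membranes from adult Sprague-Dawley rats (250-300 g), homogenized at 0 °C in 50 mM Tris-HCl pH 7.4, centrifuged at 48 000g, and preincubated at 25 °C to strip endogenous ligand. Competition run for 3 h at 25 °C in Tris-HCl with BSA, bestatin, bacitracin, captopril and PMSF. Radioligand was [3H][4′-Cl-Phe4]DPDPE 0.75 nM for δ or [3H]DAMGO 1.0 nM for μ, with ≥10 analogue concentrations. Nonspecific binding defined with 10 µM naltrexone; each analogue tested ≥3 times.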
# [1] = target: Delta-type opioid receptor (Rattus norvegicus, UniProt P33533); assay: Binding affinity for rat brain Opioid receptor delta 1; method in brief: as §1
# Mus musculus = species on record: Mus musculus; assay: Evaluated for agonist activity as percent inhibition in electrically evoked twitch height in mouse vas deferens (MVD) at 1 uM concentration of compound; format: functional
# Method in brief: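 Vasa deferentia from male ICR mice (25-40 g), held in magnesium-free Krebs at 37 °C under 95% O₂/5% CO₂. Hung 15 min without tension, then under 0.5 g resting tension. Stimulated transmurally at 0.1 Hz, 2 ms pulses, supramaximal voltage. Twitch inhibition read 3 min after agonist, expressed relative to the pre-dose twitch height. Mean ± SEM.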
# Cavia porcellus [2] = species on record: Cavia porcellus; assay: Evaluated for agonist activity as percent inhibition in electrically evoked twitch height in Guinea pig ileum (GPI) at 1 uM concentration of compound; format: functional
# Method in brief: (§2)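 Longitudinal muscle-myenteric plexus strips from nonterminal ileum of male Hartley guinea pigs (250-500 g). Held in Krebs-bicarbonate at 37 °C under 95% O₂/5% CO₂, 1 g resting tension after 15 min unloaded equilibration. Stimulated transmurally at 0.1 Hz, 0.4 ms pulses, supramaximal voltage. Agonist twitch effect read after 3 min incubation; antagonist added 2 min before agonist. Mean ± SEM.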
# Cavia porcellus [3] = species on record: Cavia porcellus; assay: Evaluated for antagonist activity as the rightward fold shift of dose response curve of the known agonist PL-017 in Guinea pig ileum (GPI) at 1 uM concentration of compound; format: functional; method in brief: as §2
# Cavia porcellus [4] = species on record: Cavia porcellus; assay: Evaluated for antagonist activity as the rightward fold shift of dose response curve of the known agonist PL-017 in Guinea pig ileum (GPI). 1-fold indicates no change in the dose response curve; format: functional; method in brief: as §2
# Chain of Mu-type opioid receptor (P33535 whole entry): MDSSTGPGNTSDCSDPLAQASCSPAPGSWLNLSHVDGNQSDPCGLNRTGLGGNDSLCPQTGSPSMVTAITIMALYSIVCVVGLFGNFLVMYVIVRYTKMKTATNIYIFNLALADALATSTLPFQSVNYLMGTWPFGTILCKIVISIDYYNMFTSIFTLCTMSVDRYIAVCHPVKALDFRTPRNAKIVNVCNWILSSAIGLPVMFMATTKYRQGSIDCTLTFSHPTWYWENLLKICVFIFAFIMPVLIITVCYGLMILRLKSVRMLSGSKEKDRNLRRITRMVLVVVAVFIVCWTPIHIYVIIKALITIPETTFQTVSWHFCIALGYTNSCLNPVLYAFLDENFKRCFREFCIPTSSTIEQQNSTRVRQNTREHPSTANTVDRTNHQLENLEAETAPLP
# Chain of Delta-type opioid receptor (P33533 whole entry): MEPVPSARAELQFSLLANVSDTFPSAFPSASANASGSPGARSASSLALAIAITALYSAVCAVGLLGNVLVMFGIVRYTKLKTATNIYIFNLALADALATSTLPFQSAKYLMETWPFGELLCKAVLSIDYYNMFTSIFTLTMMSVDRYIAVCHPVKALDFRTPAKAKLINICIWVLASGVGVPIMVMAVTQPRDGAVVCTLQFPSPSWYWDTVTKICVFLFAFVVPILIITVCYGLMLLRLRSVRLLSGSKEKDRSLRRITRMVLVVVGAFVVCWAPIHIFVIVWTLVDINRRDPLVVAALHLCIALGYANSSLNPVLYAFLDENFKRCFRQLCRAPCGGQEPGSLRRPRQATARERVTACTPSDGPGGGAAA
SMILES,IC50 (Mu-type opioid receptor),IC50 [1],inhibition at 1 µM (Mus musculus),inhibition at 1 µM (Cavia porcellus [2]),PL-017 shift (Cavia porcellus [3]),PL-017 shift (Cavia porcellus [4])
C[C@H](c1ccccc1)[C@@H](N)C(=O)N[C@H]1CSSC(C)(C)[C@@H](C(=O)N[C@H](C(N)=O)[C@@H](C)O)NC(=O)[C@H]([C@@H](C)O)NC(=O)[C@H](CCCN=C(N)N)NC(=O)[C@@H](Cc2c[nH]c3ccccc23)NC(=O)[C@H](Cc2ccc(O)cc2)NC1=O [listing 1 of 2 here],0.02 µM,1.19 µM,,,,
C[C@H](c1ccccc1)[C@@H](N)C(=O)N[C@H]1CSSC(C)(C)[C@@H](C(=O)N[C@H](C(N)=O)[C@@H](C)O)NC(=O)[C@H]([C@@H](C)O)NC(=O)[C@H](CCCN=C(N)N)NC(=O)[C@@H](Cc2c[nH]c3ccccc23)NC(=O)[C@H](Cc2ccc(O)cc2)NC1=O [listing 2 of 2 here],,,34%,0%,19,
C[C@H](c1c[nH]c2ccccc12)[C@H](N)C(=O)N[C@H]1CSSC(C)(C)[C@@H](C(=O)N[C@H](C(N)=O)[C@@H](C)O)NC(=O)[C@H]([C@@H](C)O)NC(=O)[C@H](CCCNC(=N)N)NC(=O)[C@@H](Cc2c[nH]c3ccccc23)NC(=O)[C@H](Cc2ccc(O)cc2)NC1=O,3.4 µM,7.46 µM,,,,
C[C@@H](O)[C@H](NC(=O)[C@H]1NC(=O)[C@H]([C@@H](C)O)NC(=O)[C@H](CCCNC(=N)N)NC(=O)[C@@H](Cc2c[nH]c3ccccc23)NC(=O)[C@H](Cc2ccc(O)cc2)NC(=O)[C@@H](NC(=O)[C@H](N)[C@@H](C)c2c[nH]c3ccccc23)CSSC1(C)C)C(N)=O,0.0121 µM,7.48 µM,,,,
C[C@@H](O)[C@H](NC(=O)[C@H]1NC(=O)[C@H]([C@@H](C)O)NC(=O)[C@H](CCCN=C(N)N)NC(=O)[C@@H](Cc2c[nH]c3ccccc23)NC(=O)[C@H](Cc2ccc(O)cc2)NC(=O)[C@@H](NC(=O)[C@H]2Cc3c([nH]c4ccccc34)CN2)CSSC1(C)C)C(N)=O [listing 1 of 2 here],,,,18%,1.2,
C[C@@H](O)[C@H](NC(=O)[C@H]1NC(=O)[C@H]([C@@H](C)O)NC(=O)[C@H](CCCN=C(N)N)NC(=O)[C@@H](Cc2c[nH]c3ccccc23)NC(=O)[C@H](Cc2ccc(O)cc2)NC(=O)[C@@H](NC(=O)[C@H](N)Cc2c[nH]c3ccccc23)CSSC1(C)C)C(N)=O [listing 1 of 2 here],,,13.6%,43%,1,
C[C@@H](O)[C@H](NC(=O)[C@H]1NC(=O)[C@H]([C@@H](C)O)NC(=O)[C@H](CCCN=C(N)N)NC(=O)[C@@H](Cc2c[nH]c3ccccc23)NC(=O)[C@H](Cc2ccc(O)cc2)NC(=O)[C@@H](NC(=O)[C@H](N)Cc2c[nH]c3ccccc23)CSSC1(C)C)C(N)=O [listing 2 of 2 here],0.00139 µM,3.53 µM,,,,
C[C@@H](O)[C@H](NC(=O)[C@H]1NC(=O)[C@H]([C@@H](C)O)NC(=O)[C@H](CCCN=C(N)N)NC(=O)[C@@H](Cc2c[nH]c3ccccc23)NC(=O)[C@H](Cc2ccc(O)cc2)NC(=O)[C@@H](NC(=O)[C@H](N)[C@@H](C)c2ccccc2)CSSC1(C)C)C(N)=O [listing 1 of 2 here],0.021 µM,1.32 µM,,,,
C[C@@H](O)[C@H](NC(=O)[C@H]1NC(=O)[C@H]([C@@H](C)O)NC(=O)[C@H](CCCNC(=N)N)NC(=O)[C@@H](Cc2c[nH]c3ccccc23)NC(=O)[C@H](Cc2ccc(O)cc2)NC(=O)[C@@H](NC(=O)[C@@H](N)[C@@H](C)c2c[nH]c3ccccc23)CSSC1(C)C)C(N)=O,1.36 µM,9.18 µM,,,,
C[C@@H](O)[C@H](NC(=O)[C@H]1NC(=O)[C@H]([C@@H](C)O)NC(=O)[C@H](CCCN=C(N)N)NC(=O)[C@@H](Cc2c[nH]c3ccccc23)NC(=O)[C@H](Cc2ccc(O)cc2)NC(=O)[C@@H](NC(=O)[C@@H](N)[C@@H](C)c2c[nH]c3ccccc23)CSSC1(C)C)C(N)=O,,,0%,0%,2.6,
C[C@H](c1ccccc1)[C@H](N)C(=O)N[C@H]1CSSC(C)(C)[C@@H](C(=O)N[C@H](C(N)=O)[C@@H](C)O)NC(=O)[C@H]([C@@H](C)O)NC(=O)[C@H](CCCN=C(N)N)NC(=O)[C@@H](Cc2c[nH]c3ccccc23)NC(=O)[C@H](Cc2ccc(O)cc2)NC1=O [listing 1 of 2 here],5.42 µM,13.2 µM,,,,
C[C@H](c1c[nH]c2ccccc12)[C@H](N)C(=O)N[C@H]1CSSC(C)(C)[C@@H](C(=O)N[C@H](C(N)=O)[C@@H](C)O)NC(=O)[C@H]([C@@H](C)O)NC(=O)[C@H](CCCN=C(N)N)NC(=O)[C@@H](Cc2c[nH]c3ccccc23)NC(=O)[C@H](Cc2ccc(O)cc2)NC1=O,,,0%,0%,1,
C[C@@H](O)[C@H](NC(=O)[C@H]1NC(=O)[C@H]([C@@H](C)O)NC(=O)[C@H](CCCN=C(N)N)NC(=O)[C@@H](Cc2c[nH]c3ccccc23)NC(=O)[C@H](Cc2ccc(O)cc2)NC(=O)[C@@H](NC(=O)[C@H](N)[C@@H](C)c2c[nH]c3ccccc23)CSSC1(C)C)C(N)=O,,,0%,0%,68,
C[C@@H](O)[C@H](NC(=O)[C@H]1NC(=O)[C@H]([C@@H](C)O)NC(=O)[C@H](CCCN=C(N)N)NC(=O)[C@@H](Cc2c[nH]c3ccccc23)NC(=O)[C@H](Cc2ccc(O)cc2)NC(=O)[C@@H](NC(=O)[C@H]2Cc3ccccc3CN2)CSSC1(C)C)C(N)=O (H-[dTic]CY[dW]RT[Pen]T-NH2; disulfide 2-7),,,10%,1%,60,
C[C@@H](O)[C@H](NC(=O)[C@H]1NC(=O)[C@H]([C@@H](C)O)NC(=O)[C@H](CCCN=C(N)N)NC(=O)[C@@H](Cc2c[nH]c3ccccc23)NC(=O)[C@H](Cc2ccc(O)cc2)NC(=O)[C@@H](NC(=O)[C@H](N)[C@@H](C)c2ccccc2)CSSC1(C)C)C(N)=O [listing 2 of 2 here],,,8%,0%,15,
C[C@H](c1c[nH]c2ccccc12)[C@@H](N)C(=O)N[C@H]1CSSC(C)(C)[C@@H](C(=O)N[C@H](C(N)=O)[C@@H](C)O)NC(=O)[C@H]([C@@H](C)O)NC(=O)[C@H](CCCNC(=N)N)NC(=O)[C@@H](Cc2c[nH]c3ccccc23)NC(=O)[C@H](Cc2ccc(O)cc2)NC1=O,0.0187 µM,3.64 µM,,,,
C[C@@H](O)[C@H](NC(=O)[C@H]1NC(=O)[C@H]([C@@H](C)O)NC(=O)[C@H](CCCN=C(N)N)NC(=O)[C@@H](Cc2c[nH]c3ccccc23)NC(=O)[C@H](Cc2ccc(O)cc2)NC(=O)[C@@H](NC(=O)[C@@H](N)[C@@H](C)c2ccccc2)CSSC1(C)C)C(N)=O,,,35%,0%,1,
C[C@H](c1c[nH]c2ccccc12)[C@@H](N)C(=O)N[C@H]1CSSC(C)(C)[C@@H](C(=O)N[C@H](C(N)=O)[C@@H](C)O)NC(=O)[C@H]([C@@H](C)O)NC(=O)[C@H](CCCN=C(N)N)NC(=O)[C@@H](Cc2c[nH]c3ccccc23)NC(=O)[C@H](Cc2ccc(O)cc2)NC1=O,,,3.7%,0%,39,
C[C@@H](O)[C@H](NC(=O)[C@H]1NC(=O)[C@H]([C@@H](C)O)NC(=O)[C@H](CCCN=C(N)N)NC(=O)[C@@H](Cc2c[nH]c3ccccc23)NC(=O)[C@H](Cc2ccc(O)cc2)NC(=O)[C@@H](NC(=O)[C@H]2Cc3c([nH]c4ccccc34)CN2)CSSC1(C)C)C(N)=O [listing 2 of 2 here],0.173 µM,0.211 µM,,,,
C[C@@H](O)[C@H](NC(=O)[C@H]1NC(=O)[C@H]([C@@H](C)O)NC(=O)[C@H](CCCNC(=N)N)NC(=O)[C@@H](Cc2c[nH]c3ccccc23)NC(=O)[C@H](Cc2ccc(O)cc2)NC(=O)[C@@H](NC(=O)[C@H](N)Cc2ccccc2)CSSC1(C)C)C(N)=O,,,17%,4%,55,
C[C@@H](O)[C@H](NC(=O)[C@H]1NC(=O)[C@H]([C@@H](C)O)NC(=O)[C@H](CCCNC(=N)N)NC(=O)[C@@H](Cc2c[nH]c3ccccc23)NC(=O)[C@H](Cc2ccc(O)cc2)NC(=O)[C@@H](NC(=O)[C@@H](N)[C@@H](C)c2ccccc2)CSSC1(C)C)C(N)=O,1.5 µM,> 15 µM,,,,
C[C@H](c1ccccc1)[C@H](N)C(=O)N[C@H]1CSSC(C)(C)[C@@H](C(=O)N[C@H](C(N)=O)[C@@H](C)O)NC(=O)[C@H]([C@@H](C)O)NC(=O)[C@H](CCCN=C(N)N)NC(=O)[C@@H](Cc2c[nH]c3ccccc23)NC(=O)[C@H](Cc2ccc(O)cc2)NC1=O [listing 2 of 2 here],,,0%,13%,,1
